# Active and inactive are the calls of the source. The rule behind the calls is not given here.
# Assays:
# [1] = system: Porphyromonas gingivalis; assay: Antibacterial activity against Porphyromonas gingivalis 381 assessed as bacterial growth inhibition at 1 uM treated for 24 hrs by WST1 assay relative to control; assay type: functional; conditions: read-out: GI
# Summary of the method: (§1)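 P. gingivalis 381 read by colorimetric WST-1 after 24 h. Derivatives were tested at 1, 10 and 100 μM. Tetracycline was run at 2.81 μM and ZAF at 25 and 50 μM as positive controls, with DMSO as negative control. Percent growth inhibition is versus medium-only cultures. Derivatives had 6 independent replicates per condition; controls had 36.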
# [2] = system: Porphyromonas gingivalis; assay: Antibacterial activity against Porphyromonas gingivalis 381 assessed as bacterial growth inhibition at 100 uM treated for 24 hrs by WST1 assay relative to control; assay type: functional; conditions: read-out: GI; summary of the method: as §1
# [3] = system: Porphyromonas gingivalis; assay: Antibacterial activity against Porphyromonas gingivalis 381 assessed as bacterial growth inhibition at 10 uM treated for 24 hrs by WST1 assay relative to control; assay type: functional; conditions: read-out: GI; summary of the method: as §1
# [4] = Cytotoxicity against hTERT-immortalized human OKF6 cells assessed as small and rounded cell morphology at 25 uM incubated for 24 hrs by trypan blue dye based light inverted microscopic analysis; conditions: okf6, 24 h
# Summary of the method: (§2)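 OKF6 cells were imaged by microscopy after 24 h treatment, with derivatives at 10 μM, to judge cell morphology and density from whole-well images. Medium-only and DMSO wells served as negative controls. Staurosporine 8 μM and ZAF 25 μM served as positive controls.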
# [5] = system: Porphyromonas gingivalis; assay: Antibacterial activity against Porphyromonas gingivalis 381 assessed as bacterial growth inhibition at 25 uM treated for 24 hrs by WST1 assay relative to control; assay type: functional; conditions: read-out: GI; summary of the method: as §1
# [6] = Cytotoxicity against hTERT-immortalized human OKF6 cells assessed as reduction in cell density at 25 uM incubated for 24 hrs by trypan blue dye based light inverted microscopic analysis; conditions: okf6, 24 h; summary of the method: as §2
# [7] = system: Porphyromonas gingivalis; assay: Antibacterial activity against Porphyromonas gingivalis 381 assessed as bacterial growth inhibition at 50 uM treated for 24 hrs by WST1 assay relative to control; assay type: functional; conditions: read-out: GI; summary of the method: as §1
# [8] = system: Porphyromonas gingivalis; assay: Antibacterial activity against Porphyromonas gingivalis 381 assessed as bacterial growth inhibition at 1 to 100 uM treated for 24 hrs by WST1 assay relative to control; assay type: functional; summary of the method: as §1
# [9] = system: Porphyromonas gingivalis; assay: Antibacterial activity against Porphyromonas gingivalis 381 assessed as bacterial growth inhibition at 2.81 uM treated for 24 hrs by WST1 assay relative to control; assay type: functional; conditions: read-out: GI; summary of the method: as §1
# [10] = Cytotoxicity against hTERT-immortalized human OKF6 cells assessed as cell viability at 10 uM incubated for 24 hrs by Annexin V-FITC/propidium iodide staining based flow cytometric analysis relative to control; conditions: read-out: Activity
# Summary of the method: (§3)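 OKF6/hTERT oral keratinocytes were treated for 24 h, then apoptosis and necrosis were assessed by flow cytometry. DMSO served as negative control; staurosporine 8 μM and ZAF 25 μM served as positive controls. Data come from two independent experiments run in duplicate, with at least 10,000 events analysed per condition.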
# [11] = system: Porphyromonas gingivalis; assay: Bactericidal activity against Porphyromonas gingivalis 381 assessed as growth inhibition at 100 uM treated for 24 hrs under anaerobic conditions followed by culturing in blood agar plate and measured after 5 days of incubation in an anaerobic chamber by CFU assay relative to control; assay type: functional; conditions: read-out: GI
# Summary of the method: (§4)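 P. gingivalis 381 was exposed in media for 24 h at 1, 10 or 100 μM, then grown on blood agar plates for 5 days under anaerobic conditions and counted as CFUs/mL. Percent inhibition = 100 × [CFUs/mL control − CFUs/mL experimental]/CFUs/mL control, versus medium-only bacteria. Six independent replicates per condition for test compounds, 12 for controls (tetracycline 2.81 μM, ZAF 25/50 μM, DMSO).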
# [12] = system: Veillonella parvula; assay: Antibacterial activity against Veillonella parvula ATCC 10790 assessed as bacterial growth inhibition at 1 to 100 uM treated for 24 hrs by WST1 assay; assay type: functional, organism-based; conditions: dose microM 1-100, time 24.0 hrs
# Summary of the method: (§5)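 WST-1 colorimetric growth assay across oral bacterial species, 24 h exposure. DMSO as negative control. Positive controls were ZAF at 25 and 50 μM, or penicillin/streptomycin 1X (100 U/mL penicillin, 100 μg/mL streptomycin). Percent growth inhibition is relative to cultures in medium only, averaged from six independent replicates per condition.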
# [13] = Cytotoxicity against hTERT-immortalized human OKF6 cells assessed as large and flattened cell morphology at 10 uM incubated for 24 hrs by trypan blue dye based light inverted microscopic analysis; conditions: okf6, 24 h; summary of the method: as §2
# [14] = Cytotoxicity against hTERT-immortalized human OKF6 cells assessed as cell viability at 1 uM incubated for 24 hrs by Annexin V-FITC/propidium iodide staining based flow cytometric analysis relative to control; conditions: read-out: Activity; summary of the method: as §3
# [15] = Cytotoxicity against hTERT-immortalized human OKF6 cells assessed as reduction in cell density at 10 uM incubated for 24 hrs by trypan blue dye based light inverted microscopic analysis; conditions: okf6, 24 h; summary of the method: as §2
# [16] = system: Aggregatibacter actinomycetemcomitans; assay: Antibacterial activity against Aggregatibacter actinomycetemcomitans JP2 assessed as bacterial growth inhibition at 1 to 100 uM treated for 24 hrs by WST1 assay; assay type: functional, organism-based; conditions: dose microM 1-100, time 24.0 hrs; summary of the method: as §5
# [17] = system: Porphyromonas gingivalis; assay: Bactericidal activity against Porphyromonas gingivalis 381 assessed as growth inhibition at 10 uM treated for 24 hrs under anaerobic conditions followed by culturing in blood agar plate and measured after 5 days of incubation in an anaerobic chamber by CFU assay; assay type: functional, organism-based; summary of the method: as §4
# [18] = system: Porphyromonas gingivalis; assay: Bactericidal activity against Porphyromonas gingivalis 381 assessed as growth inhibition at 1 uM treated for 24 hrs under anaerobic conditions followed by culturing in blood agar plate and measured after 5 days of incubation in an anaerobic chamber by CFU assay relative to control; assay type: functional, organism-based; summary of the method: as §4
# [19] = Cytotoxicity against hTERT-immortalized human OKF6 cells assessed as small and rounded cell morphology at 10 uM incubated for 24 hrs by trypan blue dye based light inverted microscopic analysis; conditions: okf6, 24 h
# Summary of the method: (§6)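 Immortalized oral keratinocytes (OKF6/hTERT) were exposed for 24 h to test compounds at 10 μM. Controls were staurosporine at 8 μM or zafirlukast at 25 μM (positive) and medium only or DMSO (negative). Whole-well microscope images were then scored qualitatively for cell density and morphology (size, shape, spacing between cells).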
# [20] = Cytotoxicity against hTERT-immortalized human OKF6 cells assessed as small and rounded cell morphology at 8 uM incubated for 24 hrs by trypan blue dye based light inverted microscopic analysis; conditions: okf6, 24 h; summary of the method: as §6
# [21] = Cytotoxicity against hTERT-immortalized human OKF6 cells assessed as reduction in cell density at 8 uM incubated for 24 hrs by trypan blue dye based light inverted microscopic analysis; conditions: okf6, 24 h; summary of the method: as §6
# [22] = dose microM 1-100, time 24.0 hrs
SMILES,inhibition of growth at 1 µM [1] [%],inhibition of growth at 100 µM [2] [%],inhibition of growth at 10 µM [3] [%],"viability at 24 h, 10 µM [10] [%]",inhibition of growth at 100 µM [11] [%],growth inhibition (GI) [12],"viability at 24 h, 1 µM [14] [%]",Activity [15],growth inhibition (GI) [16],Activity [17],also measured
COc1ccc(Cc2cn(C)c3ccc([N+](=O)[O-])cc23)cc1C(=O)NS(=O)(=O)c1ccccc1,0,,,,,,,,,,
COc1ccc(Cc2cn(C)c3ccccc23)cc1C(=O)NS(=O)(=O)c1ccccc1F,,55,,,,,,,,,
COc1ccc(Cc2cn(C)c3ccc([N+](=O)[O-])cc23)cc1C(=O)NS(=O)(=O)c1cccc([N+](=O)[O-])c1,53,58,59,,,,,,,,
COc1cc(C(=O)NS(=O)(=O)c2ccccc2C)ccc1Cc1cn(C)c2ccc(NC(=O)OC3CCCC3)cc12 [ZAFIRLUKAST],,,,,,,,,,,Activity [4]: Toxic; inhibition of growth at 25 µM [5]: 70%; Activity [6]: Toxic; inhibition of growth at 50 µM [7]: 68%
COc1ccc(Cc2c[nH]c3ccccc23)cc1C(=O)NS(=O)(=O)c1ccc(F)cc1,,,,,,,,,,,"growth inhibition (GI) [8, 22]: inactive"
CN(C)[C@@H]1C(O)=C(C(N)=O)C(=O)[C@@]2(O)C(O)=C3C(=O)c4c(O)cccc4[C@@](C)(O)[C@H]3C[C@@H]12 [TETRACYCLINE],,,,,,,,,,,inhibition of growth at 2.81 µM [9]: 51%
COc1ccc(Cc2cn(C)c3ccccc23)cc1C(=O)NS(=O)(=O)c1ccc2ccccc2c1,,58,,49,100,inactive,76,Toxic,inactive,inactive,Activity [13]: Non-Toxic
COc1ccc(Cc2cn(C)c3ccc([N+](=O)[O-])cc23)cc1C(=O)NS(=O)(=O)c1ccc([N+](=O)[O-])cc1,53,58,59,49,100,inactive,76,Toxic,inactive,Active,Activity [18]: Active; Activity [19]: Toxic
CN[C@@H]1C[C@H]2O[C@@](C)([C@@H]1OC)n1c3ccccc3c3c4c(c5c6ccccc6n2c5c31)C(=O)NC4 [STAUROSPORINE],,,,,,,,,,,Activity [20]: Toxic; Activity [21]: Toxic
COc1ccc(Cc2cn(C)c3ccc([N+](=O)[O-])cc23)cc1C(=O)NS(=O)(=O)c1cccc(F)c1,53,58,59,49,100,inactive,76,Toxic,inactive,Active,Activity [18]: Active; Activity [19]: Toxic
COc1ccc(Cc2cn(C)c3ccccc23)cc1C(=O)NS(=O)(=O)c1ccccc1C,16,74,56,,,,,,,,
COc1ccc(Cc2cn(C)c3ccccc23)cc1C(=O)NS(=O)(=O)c1cccc([N+](=O)[O-])c1,18,58,50,49,100,inactive,76,Non-Toxic,inactive,inactive,Activity [13]: Non-Toxic; growth inhibition (GI) ([8]; dose microM 1-100): 18%
COc1ccc(Cc2cn(C)c3ccccc23)cc1C(=O)NS(=O)(=O)c1ccc(F)cc1,,58,59,49,100,inactive,76,Non-Toxic,inactive,inactive,Activity [13]: Non-Toxic
COc1ccc(Cc2cn(C)c3ccccc23)cc1C(=O)NS(=O)(=O)c1cccc(F)c1,14,73,57,49,100,inactive,76,Non-Toxic,inactive,inactive,Activity [13]: Non-Toxic
COc1ccc(Cc2c[nH]c3ccccc23)cc1C(=O)NS(=O)(=O)c1ccc2ccccc2c1,,,,,,,,,,,"growth inhibition (GI) [8, 22]: inactive"
COc1ccc(Cc2cn(C)c3ccccc23)cc1C(=O)NS(=O)(=O)c1ccc([N+](=O)[O-])cc1,,,,,,,,,,,growth inhibition (GI) ([8]; dose microM 1-100): 0%
COc1ccc(Cc2cn(C)c3ccc([N+](=O)[O-])cc23)cc1C(=O)NS(=O)(=O)c1ccc(F)cc1,,58,59,,,,,,,,
COc1ccc(Cc2cn(C)c3ccc([N+](=O)[O-])cc23)cc1C(=O)NS(=O)(=O)c1ccccc1F,53,58,59,,,,,,,,
COc1ccc(Cc2c[nH]c3ccccc23)cc1C(=O)NS(=O)(=O)c1ccccc1F,,,,,,,,,,,"growth inhibition (GI) [8, 22]: inactive"
COc1ccc(Cc2cn(C)c3ccc([N+](=O)[O-])cc23)cc1C(=O)NS(=O)(=O)c1ccc2ccccc2c1,,58,57,,,,,,,,

# — ChEMBL document CHEMBL4725435, “Second Generation of Zafirlukast Derivatives with Improved Activity against the Oral Pathogen Porphyromonas gingivalis” (ACS Med Chem Lett, 2020)
